How the values were obtained:
Cytochrome P450 3A4 = Cytochrome P450 3A4 (Homo sapiens, UniProt P08684); assay: Activity at recombinant CYP3A4 (unknown origin) expressed in baculovirus-infected insect cells assessed as enzyme-mediated drug depletion by measuring compound level at 10 uM after 4 mins by LC-MS/MS analysis in presence of NADPH; type: ADME
Outline: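 rCYP3A4 (5 pmol/mL) incubated with BILR 402 at 1 or 10 μM in 0.1 M potassium phosphate/5 mM MgCl2, pH 7.4, with NADPH at 37 °C. Remaining BILR 402 and BILR 355 formed were read at 4 min by LC-MS/MS against a labelled internal standard.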

Cytochrome P450 2C9 = Cytochrome P450 2C9 (Homo sapiens, UniProt P11712); assay: Activity at recombinant CYP2C9 (unknown origin) expressed in baculovirus-infected insect cells assessed as enzyme-mediated drug depletion at 1 to 10 uM by LC-MS/MS analysis in presence of NADPH; type: ADME
Chain of Cytochrome P450 2C9 (P11712 whole entry): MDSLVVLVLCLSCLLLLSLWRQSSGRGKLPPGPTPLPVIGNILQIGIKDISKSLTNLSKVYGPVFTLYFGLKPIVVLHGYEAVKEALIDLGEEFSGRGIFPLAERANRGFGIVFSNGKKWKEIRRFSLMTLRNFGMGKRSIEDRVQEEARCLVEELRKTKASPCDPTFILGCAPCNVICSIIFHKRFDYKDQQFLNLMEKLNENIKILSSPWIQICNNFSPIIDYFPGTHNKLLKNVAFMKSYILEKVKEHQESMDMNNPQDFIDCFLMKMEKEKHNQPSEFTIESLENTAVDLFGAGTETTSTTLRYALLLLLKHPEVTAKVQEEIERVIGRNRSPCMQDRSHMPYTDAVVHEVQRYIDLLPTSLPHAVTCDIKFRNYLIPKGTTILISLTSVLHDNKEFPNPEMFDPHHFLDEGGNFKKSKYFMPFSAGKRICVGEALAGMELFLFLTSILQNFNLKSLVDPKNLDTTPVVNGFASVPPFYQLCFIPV
Outline: (§1)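 BILR 402 (1 or 10 μM) with baculovirus/insect-cell recombinant CYPs, levels scaled to average liver content (1A2 2, 2A6 1, 2B6 0.1, 2C9 1.5, 2C19 1.5, 2D6 0.3, 3A4 5 pmol/mL). Buffer 0.1 M potassium phosphate, 5 mM MgCl2, pH 7.4; 2.5 mM NADPH; 37 °C. Non-transfected insect microsomes served as controls. Aliquots taken 0.5–30 min and acetonitrile-quenched; depletion measured by LC-MS/MS with isotope-labelled internal standard.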

Aldehyde oxidase [1] = target: T1, Aldehyde oxidase (Homo sapiens, UniProt Q06278); assay: Activity at human recombinant AO expressed in Escherichia coli cells assessed as enzyme-mediated BILR516 metabolite formation at 5 uM by LC-MS/MS analysis; type: ADME
T1 sequence (Q06278 whole entry): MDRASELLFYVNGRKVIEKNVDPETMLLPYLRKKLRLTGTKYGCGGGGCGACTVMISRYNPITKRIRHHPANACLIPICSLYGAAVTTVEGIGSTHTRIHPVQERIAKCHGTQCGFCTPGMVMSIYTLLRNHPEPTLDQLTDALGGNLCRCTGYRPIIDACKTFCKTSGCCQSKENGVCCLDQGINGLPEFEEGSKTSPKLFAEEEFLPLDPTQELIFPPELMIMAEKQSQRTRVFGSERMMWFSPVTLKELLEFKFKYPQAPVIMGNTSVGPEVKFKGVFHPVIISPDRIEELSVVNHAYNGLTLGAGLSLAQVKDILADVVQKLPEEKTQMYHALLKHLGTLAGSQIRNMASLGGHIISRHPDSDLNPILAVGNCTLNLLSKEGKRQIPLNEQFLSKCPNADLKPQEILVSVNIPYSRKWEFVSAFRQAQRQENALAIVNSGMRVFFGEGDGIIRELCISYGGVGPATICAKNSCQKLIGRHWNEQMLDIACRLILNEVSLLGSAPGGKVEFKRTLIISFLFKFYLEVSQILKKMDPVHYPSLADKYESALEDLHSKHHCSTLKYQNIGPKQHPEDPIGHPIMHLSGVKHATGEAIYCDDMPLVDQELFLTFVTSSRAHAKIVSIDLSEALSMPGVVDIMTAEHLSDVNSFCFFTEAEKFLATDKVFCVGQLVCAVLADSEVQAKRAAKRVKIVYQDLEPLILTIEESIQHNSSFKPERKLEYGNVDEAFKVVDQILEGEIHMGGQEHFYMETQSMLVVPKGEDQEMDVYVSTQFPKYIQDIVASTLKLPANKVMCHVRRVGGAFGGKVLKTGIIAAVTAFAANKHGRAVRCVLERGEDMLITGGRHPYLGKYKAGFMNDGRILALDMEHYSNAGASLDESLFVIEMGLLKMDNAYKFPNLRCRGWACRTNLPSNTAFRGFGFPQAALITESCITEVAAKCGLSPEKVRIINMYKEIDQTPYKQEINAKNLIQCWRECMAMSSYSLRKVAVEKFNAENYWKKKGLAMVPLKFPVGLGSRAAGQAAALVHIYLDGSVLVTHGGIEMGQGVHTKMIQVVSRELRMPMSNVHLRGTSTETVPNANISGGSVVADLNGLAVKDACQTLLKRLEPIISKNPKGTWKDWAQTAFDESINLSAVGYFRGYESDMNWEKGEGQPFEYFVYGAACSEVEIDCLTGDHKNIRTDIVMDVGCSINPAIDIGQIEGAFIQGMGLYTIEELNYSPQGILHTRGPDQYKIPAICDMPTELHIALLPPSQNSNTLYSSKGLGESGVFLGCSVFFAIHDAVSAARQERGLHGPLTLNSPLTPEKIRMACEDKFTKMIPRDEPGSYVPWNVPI
Outline: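 BILR 402 (5 μM final) incubated with cytosolic extract of E. coli expressing human AO, or control E. coli cytosol lacking AO, 0.1 mg/mL protein, 0.05 M potassium phosphate pH 7.4, 37 °C.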

Liver cytosol [2] = assay: Drug metabolism in human liver cytosol assessed as BILR355 formation at 10 uM by LC-MS/MS analysis; type: ADME, tissue-based
Outline: (§2)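 BILR 402 (10 μM final) was incubated with human liver S9 or cytosol (1 mg/mL protein) in 0.05 M potassium phosphate pH 7.4 at 37 °C. Runs were done with or without 2.5 mM NADPH. Samples at 10, 20, 30 and 60 min were quenched in nevirapine/acetonitrile, filtered and analysed by LC-MS/MS; duplicate.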

Cytochrome P450 2C19 = Cytochrome P450 2C19 (Homo sapiens, UniProt P33261); assay: Activity at recombinant CYP2C19 (unknown origin) expressed in baculovirus-infected insect cells assessed as enzyme-mediated drug depletion at 1 to 10 uM by LC-MS/MS analysis in presence of NADPH; type: ADME; outline: as §1
Chain of Cytochrome P450 2C19 (P33261 whole entry): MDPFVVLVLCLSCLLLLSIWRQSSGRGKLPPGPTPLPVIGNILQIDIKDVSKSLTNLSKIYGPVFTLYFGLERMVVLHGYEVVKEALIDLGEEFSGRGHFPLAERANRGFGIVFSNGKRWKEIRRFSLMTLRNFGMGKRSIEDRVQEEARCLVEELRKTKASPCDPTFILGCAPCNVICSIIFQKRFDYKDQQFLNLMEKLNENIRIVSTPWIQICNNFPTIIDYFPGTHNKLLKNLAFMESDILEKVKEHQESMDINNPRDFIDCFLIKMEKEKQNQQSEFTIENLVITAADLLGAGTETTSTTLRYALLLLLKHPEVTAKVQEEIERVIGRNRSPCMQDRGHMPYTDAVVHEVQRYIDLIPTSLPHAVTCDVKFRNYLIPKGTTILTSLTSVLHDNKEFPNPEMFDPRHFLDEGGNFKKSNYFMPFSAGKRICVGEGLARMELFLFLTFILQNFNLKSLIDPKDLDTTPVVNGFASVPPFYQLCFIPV

[3] = Drug metabolism in human liver S9 fraction assessed as BILR355 formation at 10 uM by LC-MS/MS analysis in presence of NADPH; type: ADME, subcellular; conditions: s9, 10 µM; outline: as §2
Liver cytosol [4] = assay: Drug metabolism in human liver cytosol assessed as BILR516-18O and BILR516-16O metabolite formation at 5 uM after 60 mins by 18O incorporation based LC-MS/MS analysis; type: ADME, tissue-based; conditions: 1 h
Outline: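 BILR 402 (5 μM final) was incubated with human liver cytosol in 0.05 M potassium phosphate buffer made with 100% H2^16O or H2^16O/H2^18O 82:18 (v/v), at 37 °C without NADPH. […] The M+2 isotope contribution was subtracted before calculating peak-area ratios; n=2.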

Aldehyde oxidase [5] = target: T1, Aldehyde oxidase; assay: Drug metabolism in human liver cytosol assessed as intrinsic clearance for high affinity low capacity site aldehyde-oxidase-mediated BILR516 metabolite formation measured per mg protein after 10 mins by Eadie-Hofstee plot analysis; type: ADME, tissue-based
Outline: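 Human liver cytosol (0.1 mg/mL) was incubated with BILR 402 at 12 concentrations, 0.061–125 μM, for 10 min at 37 °C in 0.05 M potassium phosphate pH 7.4 without NADPH, within the linear range for protein and time. […] Apparent Km and Vmax were derived from the kinetic data.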

[6] = Drug metabolism in human liver S9 fraction assessed as BILR355 formation at 10 uM by LC-MS/MS analysis in absence of NADPH; type: ADME; conditions: s9, 10 µM; outline: as §2

Chain of Cytochrome P450 3A4 (P08684 whole entry): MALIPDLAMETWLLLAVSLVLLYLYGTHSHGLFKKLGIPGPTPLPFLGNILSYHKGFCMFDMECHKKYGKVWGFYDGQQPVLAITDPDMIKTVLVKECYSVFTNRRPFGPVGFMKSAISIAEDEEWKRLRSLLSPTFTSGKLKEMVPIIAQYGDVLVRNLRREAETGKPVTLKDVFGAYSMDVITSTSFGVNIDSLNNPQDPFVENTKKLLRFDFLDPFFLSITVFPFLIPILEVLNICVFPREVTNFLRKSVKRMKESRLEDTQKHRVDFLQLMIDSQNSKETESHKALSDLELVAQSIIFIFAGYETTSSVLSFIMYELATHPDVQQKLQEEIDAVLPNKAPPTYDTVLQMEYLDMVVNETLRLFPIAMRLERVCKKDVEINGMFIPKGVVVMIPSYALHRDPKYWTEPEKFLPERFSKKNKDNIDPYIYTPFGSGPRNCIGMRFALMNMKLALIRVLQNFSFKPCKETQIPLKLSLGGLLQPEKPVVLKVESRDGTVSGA

Drug metabolism (Cytochrome P450 3A4): 5 µM | Drug metabolism (Cytochrome P450 2C9): metabolite_not_detected | Drug metabolism (Aldehyde oxidase [1]): metabolite_detected | Drug metabolism (Liver cytosol [2]): metabolite_not_detected | Drug metabolism (Cytochrome P450 2C19): metabolite_not_detected | Drug metabolism [3]: metabolite_detected | Drug metabolism (Liver cytosol [4]): metabolite_detected | CLHH (Aldehyde oxidase [5]): 437 µL/min/mg | Drug metabolism [6]: metabolite_not_detected
Compound: CCN1c2ncc(CCOc3ccnc4ccccc34)cc2C(=O)N(C)c2cccnc21
